Reference: ChEMBL document CHEMBL2375257, “Synthesis of C- and O-prenylated tetrahydroxystilbenes and O-prenylated cinnamates and their action towards cancer cells” (Eur J Med Chem, 2013)

Test system: K562
Experiment: Cytotoxicity against human K562 cells assessed as growth inhibition after 72 hrs by MTT assay
Assay type: functional, cell-based
Details: for IC50: K562, 72 h
Method in brief: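 K562 leukaemia cells exposed to compounds for 72 h at 37 °C in a humidified 5% CO2 incubator, with MTT read-out. IC50 is the concentration inhibiting cell growth by 50%, estimated from two concentrations per compound. Values are the mean of two independent assays, each run in duplicate; coefficients of variation <10%.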

Row | SMILES | growth inhibition (GI) | IC50
1 | COc1ccc(CCc2cc(O)cc(OCC=C(C)C)c2)cc1O | Dose-dependent effect | 31.6 µM
2 | COc1ccc(/C=C/c2cc(O)cc(OCC=C(C)C)c2)cc1O | Dose-dependent effect | 46.8 µM
3 | COC(=O)/C=C/c1ccc(OC/C=C(\C)C=O)cc1 | Dose-dependent effect | 57.5 µM
4 | COC(=O)/C=C/c1ccc(OCC=C(C)C)cc1 | Dose-dependent effect | 97.7 µM
5 | COc1cc(CCc2cc(O)cc(OCC=C(C)C)c2)ccc1O | Dose-dependent effect | 63 µM
6 | COc1cc(/C=C/c2cc(O)cc(OC)c2CC=C(C)C)ccc1O | Dose-dependent effect | 0.1 µM
7 | COc1cc(/C=C/c2cc(O)cc(OCC=C(C)C)c2)ccc1O | Dose-dependent effect | 21 µM
8 | COC(=O)/C=C/c1ccc(OC/C=C(\C)CO)cc1 | Dose-dependent effect | 70.8 µM
9 | COc1cc(CCc2cc(O)cc(OC)c2CC=C(C)C)ccc1O | Dose-dependent effect | 10 µM
